According to ChEMBL document CHEMBL1146529, “Isolations of N-methyl-D-aspartic acid-type glutamate receptor ligands from Micronesian sponges” (J Nat Prod, 2003):
pIC50: −log10 of the molar value. The source made the active and inactive calls. No cut-off for these calls is given here.

Columns and labels:
[1] = tested on: Kainate-type glutamate receptor (Rattus norvegicus); assay: Displacement of [3H]kanic acid from kainate receptor in Sprague-Dawley rat brain membrane
[2] = tested on: Mus musculus; assay: Agonist activity at NMDA receptor assessed as induction of convulsive behavior in intracerebroventricular dosed ddY mouse; format: functional
Outline: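 Male ddY mice (15-20 g, 4-6 weeks old) received intracerebroventricular injections. More than three animals were used per dose. ED50 (pmol/mouse) was derived from dose-response curves.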

[3] = tested on: AMPA-type glutamate receptor (Rattus norvegicus); assay: Displacement of [3H]AMPA from AMPA receptor in Sprague-Dawley rat brain membrane
[4] = biological target: Glutamate NMDA receptor; assay: Displacement of [3H]CGP39653 from NMDA receptor in Sprague-Dawley rat brain membrane; format: cell membranes
Outline: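 Synaptic membranes were prepared from Sprague-Dawley rats (200-220 g). The assay used 2 nM [3H]CGP39653 to label the NMDA site, incubated at 4 °C for 1 h in 5 mM Tris-HCl (pH 7.7). Inhibition of labelled-ligand binding gave the IC50.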

[5] = tested on: Mus musculus; assay: Agonist activity at NMDA receptor assessed as induction of violent convulsive behavior in intracerebroventricular dosed ddY mouse at 145 pmol; format: functional, organism-based
[6] = tested on: Mus musculus; assay: Induction of convulsive behavior in icv dosed ddY mouse assessed as hyperactivie and stereotypical behaviors at 33 pmol; format: functional, organism-based

SMILES | Activity [1] | Activity [2] | ED50 [2] | Activity [3] | pIC50 [4] | Activity [5] | Activity [6]
O=C(O)[C@@H]1C[C@@H](OS(=O)(=O)O)CCN1 | inactive | Dose-dependent effect | 20 pmol | inactive | 6.67 | – | –
O=C(O)[C@@H]1C[C@@H](OS(=O)(=O)O)[C@H](O)CN1 [CRIBRONIC ACID] | inactive | Dose-dependent effect | 29 pmol | inactive | 7.08 | Active | Active
